ChEMBL document CHEMBL4680124, “2-Styryl-4-aminoquinazoline derivatives as potent DNA-cleavage, p53-activation and in vivo effective anticancer agents” (Eur J Med Chem, 2020)
Activity calls are given as the source filed them. The rule behind the calls is not given here.

Key:
[1] = tested on: MGC-803; test: Cell cycle arrest in human MGC-803 cells assessed as accumulation at S phase at 0.125 uM after 48 hrs by propidium iodide staining-based flow cytometric analysis (reference value: 45.1 %); assay type: functional
[2] = tested on: MGC-803; test: Induction of apoptosis in human MGC-803 cells assessed as early apoptotic cells at 0.5 uM measured after 24 hrs by Annexin-V/propidium iodide staining-based flow cytometric analysis (Rvb =0.84%)
[3] = tested on: MGC-803; test: Induction of apoptosis in human MGC-803 cells assessed as early apoptotic cells at 2.5 uM measured after 24 hrs by Annexin-V/propidium iodide staining-based flow cytometric analysis (Rvb =0.84%)
[4] = tested on: MGC-803; test: Induction of DNA damage in human MGC-803 cells assessed as increase in gamma H2AX at 2.5 uM measured after 24 hrs by Western blot analysis; assay type: functional, cell-based
In short: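 MGC-803 cells (2×10^6) plated overnight, then treated for 24 h at 0.5, 1.0 or 2.5 µM (test agent) or 5.0 µM (comparator). Whole-cell lysates separated by SDS-PAGE, transferred to PVDF and probed with primary antibodies. AP-linked anti-rabbit IgG, ECL detection, β-actin loading control. Representative of three experiments.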

[5] = Induction of mitochondria membrane potential loss in human MGC-803 cells assessed as increase in green fluorescence at 1 uM incubated 24 hrs by JC-1 probe based flow cytometry analysis (reference value: 4.67%); assay type: functional
[6] = tested on: DNA; test: Binding affinity to Escherichia coli pBR322 DNA assessed as intercalation upto 100 uM by agarose gel electrophoresis assay; assay type: nucleic-acid assay; details: dose microM <=100
In short: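 pBR322 plasmid DNA incubated with compound at 50, 100 or 200 µM for 3 h in TAE buffer. Reaction stopped with loading buffer. Run on 1% agarose gel, stained with ethidium bromide, imaged under UV transillumination. Lane controls: DNA with 1% DMSO (negative), DNA with EB (positive).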

[7] = tested on: MGC-803; test: Induction of apoptosis in human MGC-803 cells assessed as late apoptotic cells at 0.5 uM measured after 24 hrs by Annexin-V/propidium iodide staining-based flow cytometric analysis (Rvb =0.93%)
[8] = tested on: MGC-803; test: Cytotoxicity against human MGC-803 cells expressing mutant type p53 assessed as reduction in cell viability preincubated for 48 hrs and measured after 4 hrs by MTT assay; assay type: functional, cell-based
[9] = tested on: MGC-803; test: Induction of apoptosis in human MGC-803 cells assessed as activation of caspase 3 at 2.5 uM incubated for 24 hrs by flow cytometric analysis (reference value: 1.47%); assay type: functional
[10] = tested on: MGC-803; test: Cell cycle arrest in human MGC-803 cells assessed as accumulation at G1 phase at 0.25 uM after 48 hrs by propidium iodide staining-based flow cytometric analysis (reference value: 46.96 %); assay type: functional
[11] = tested on: DU-145; test: Cytotoxicity against human DU145 cells expressing mutant type p53 assessed as reduction in cell viability preincubated for 48 hrs and measured after 4 hrs by MTT assay; assay type: functional, cell-based
In short: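 MTT assay. Cells grown in DMEM (T24, MGC-803, A549, HL-7702), RPMI-1640 (DU145) or DMEM-F12 (PC-3), each with 10% FBS. Exposed to 1.25–20 µM in medium with 1% DMSO for 48 h, then MTT for 4 h. Formazan dissolved in DMSO and read at 570 nm. Five wells per concentration; means ± SD of independent repeats.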

Activity [6]: Active
Compound: NCCCCNc1nc(/C=C/c2ccc([N+](=O)[O-])cc2)nc2ccccc12
Activity [1]: 46.45%
Activity [2]: 14%
Activity [3]: 28%
Activity [4]: Active
Activity [5]: 13.9%
Activity [7]: 6.91%
IC50 [8]: 1730 nM
Activity [9]: 22.98%
Activity [10]: 7.66%
IC50 [11]: 4150 nM
